Converted amounts (≈) assume the structure as drawn. The source made the active and inactive calls. The rule behind the calls is not given here.
Legend:
Type in all cases: functional
Bacillus thuringiensis [1] = assay: Antimicrobial activity against Bacillus thuringiensis after 24 hrs by spectrophotometry
How it was run: (§1)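 Broth MIC read turbidimetrically. Bacteria were pre-cultured 24 h at 37 °C in LB, then held at 4 °C. Compounds active in an agar-well pre-screen (20 mg/ml DMSO, 100 µl per well, 37 °C 24 h) went forward. Dilutions of 1, 5, 10, 15 and 20 mg/ml DMSO from stock were made up to 10 ml LB and inoculated with 10 µl suspension. Triplicate tubes, 37 °C for 24 h, spectrophotometric growth read-out.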

Escherichia coli [2] = assay: Antimicrobial activity against Escherichia coli after 24 hrs by spectrophotometry; how it was run: as §1
Escherichia coli [3] = assay: Ratio of tetracycline MIC to compound MIC for Escherichia coli
Bacillus thuringiensis [4] = assay: Ratio of tetracycline MIC to compound MIC for Bacillus thuringiensis

Structure (SMILES) | MIC (Bacillus thuringiensis [1]) [mg/mL] | MIC (Escherichia coli [2]) [mg/mL] | Ratio (Escherichia coli [3]) | Ratio (Bacillus thuringiensis [4]) | Activity (Bacillus thuringiensis [1]) | Activity (Escherichia coli [2])
CCOC(=O)C1C(c2cccs2)NC(=O)NC1(O)C(F)(F)F (stereo not given) | ≥ 20 | ≥ 20 | 6 | 6 | – | –
CCOC(=O)C1C(c2ccc(O)cc2)NC(=O)NC1(O)C(F)(F)F (stereo not given) | ≥ 20 | ≥ 20 | 6 | 6 | – | –
CCOC(=O)C1C(c2ccc(Cl)cc2)N=C(S)NC1(O)C(F)(F)F (stereo not given) | – | – | – | – | inactive | inactive
CCOC(=O)C1C(c2ccccc2)NC(=O)NC1(O)C(F)(F)F (stereo not given) | – | – | – | – | inactive | inactive
CCOC(=O)C1C(c2ccc(C)cc2)NC(=S)NC1(O)C(F)(F)F (stereo not given) | ≥ 20 | ≥ 20 | 6 | 6 | – | –
CCOC(=O)C1C(c2ccc(F)cc2)NC(=S)NC1(O)C(F)(F)F (stereo not given) | – | – | – | – | inactive | inactive
CCOC(=O)C1C(c2ccc([N+](=O)[O-])cc2)NC(=O)NC1(O)C(F)(F)F (stereo not given) | – | – | – | – | inactive | inactive

The next lines start with results.

MIC (Bacillus thuringiensis [1]) [mg/mL] | MIC (Escherichia coli [2]) [mg/mL] | Structure (SMILES) | Ratio (Escherichia coli [3]) | Ratio (Bacillus thuringiensis [4]) | Activity (Bacillus thuringiensis [1]) | Activity (Escherichia coli [2])
≥ 20 | ≥ 20 | CCOC(=O)C1C(c2ccc(N(C)C)cc2)NC(=S)NC1(O)C(F)(F)F (stereo not given) | 6 | 6 | – | –
≥ 20 | ≥ 20 | CCOC(=O)C1C(c2ccc(O)cc2)NC(=S)NC1(O)C(F)(F)F (stereo not given) | 6 | 6 | – | –
≥ 20 | ≥ 20 | CCOC(=O)C1C(c2ccc(C)cc2)NC(=O)NC1(O)C(F)(F)F (stereo not given) | 6 | 6 | – | –
75 (≈ 169 mM) | – | CN(C)[C@@H]1C(O)=C(C(N)=O)C(=O)[C@@]2(O)C(O)=C3C(=O)c4c(O)cccc4[C@@](C)(O)[C@H]3C[C@@H]12 [TETRACYCLINE] | – | – | – | –
≥ 15 | ≥ 15 | CCOC(=O)C1C(c2ccc(OC)cc2)NC(=S)NC1(O)C(F)(F)F (stereo not given) | 6 | 6 | – | –
≥ 15 | ≥ 15 | CCOC(=O)C1C(c2ccc(Cl)cc2)NC(=O)NC1(O)C(F)(F)F (stereo not given) | 6 | 6 | – | –
≥ 15 | ≥ 15 | CCOC(=O)C1C(c2ccccc2)NC(=S)NC1(O)C(F)(F)F (stereo not given) | 6 | 6 | – | –
